Experimental data collected from several papers.
Each line is one published result; the experiments were not run side by side.

With C#Cc1n[nH]c2c(-c3cn([C@@H](C)c4ccccn4)c(=O)[nH]c3=O)cc(F)cc12 the inhibition was -0.3% (Serine/threonine-protein kinase B-raf (BRAF, Homo sapiens, UniProt P15056); enzyme activity, inhibitor; 0.1 µM).
With Nc1cccc(-c2nsc(=O)o2)c1 the kinact/KI was 7.2 M⁻¹ s⁻¹ (Proteasome Macropain subunit MB1 (PSMB5, Homo sapiens, UniProt P28074); enzyme activity, inhibitor).
COc1ccc(S(=O)(=O)N2CCCCC2)cc1C has an inhibition of < 30% (Vasopressin V2 receptor (AVPR2, Homo sapiens, UniProt P30518); ligand displacement, radioligand; 10 µM).
O=C(Nc1cccnn1)N1CCN([C@@H]2CCOc3cc(C(F)(F)F)ccc32)CC1 has an inhibition of 13% (Melanocortin receptor 3 (MC3R, Homo sapiens, UniProt P41968); cell-free assay; 20 µM).
For COc1cc(Cl)c(C(=O)N[C@@H](CN[C@H]2CC[C@@H](N)CC2)Cc2ccc(C#N)cc2)cc1-c1ccc(CN[C@H](C)c2ccc(C)cc2)o1, the remaining activity was 90% (Serine/threonine-protein kinase PRP4 homolog (PRPF4B, Homo sapiens, UniProt Q13523); enzyme activity, inhibitor; 1 µM).
For Nc1ncc(-c2nc(N3CCOCC3)nc(N3CCOCC3)n2)c(C(F)F)n1, the remaining binding was 56% (Epidermal growth factor receptor (EGFR, Homo sapiens, UniProt P00533, G719C); cell-free assay, competition with immobilised ligand; 10 µM).
The remaining binding of Cc1nn(C)cc1-c1nc2c(N3CCN(Cc4ccc(Cl)cc4)CC3)c(Cl)cnc2[nH]1 is reported as 23% (Serine/threonine-protein kinase Nek5 (NEK5, Homo sapiens, UniProt Q6P3R8); binding, competition with immobilised ligand; 1 µM).
With Cn1cc(-c2cc(F)cc(N3CCn4c(cc5c4CCCC5)C3=O)c2CO)cc(Nc2ccc(N3CCN(C4COC4)CC3)cn2)c1=O the inhibition was -1% (PAS domain-containing serine/threonine-protein kinase (PASK, Homo sapiens, UniProt Q96RG2); enzyme activity, inhibitor; 0.1 µM).
With COc1ncccc1-c1cnn2ccc(N3CCN(C(=O)OC(C)C)CC3)nc12 the remaining binding was 83% (Ribosomal protein S6 kinase alpha-2, C-terminal kinase domain (RPS6KA2, Homo sapiens, UniProt Q15349); binding, competition with immobilised ligand; 1 µM).
With Cn1cc(-c2cccc(N3CCc4c(sc5c4CC(C)(C)C5)C3=O)c2CO)cc(Nc2ccncn2)c1=O the inhibition was -4% (Serine/threonine-protein kinase mTOR (MTOR, Homo sapiens, UniProt P42345); enzyme activity, inhibitor; 1 µM).
CCN(CC)CCCC[C@H](NC(=O)[C@H](CC(C)C)NC(=O)[C@H](C)NC(=O)[C@H](Cc1ccccc1)NC(=O)c1ccc(C(C)(C)C)cc1)C(=O)N[C@@H](CO)C(=O)OC gave a ΔTm of 0.14 °C (SWI/SNF-related matrix-associated actin-dependent regulator of chromatin subfamily A member 2 (SMARCA2, Homo sapiens, UniProt P51531); thermal stability, DSF; 25 µM).
